Compounds with a hit are over-represented: about 6.9% of the library has one in this group of screens.
PTK2B oligo ant = antagonists of human Pyk2 oligomerization; Q14289; Q293 cells, Pyk2 FERM NanoBiT luminescence; active compounds read low; z-score (the deposit names both 25 µM and 10 µM); 99,000 compounds, 0.83% hits; AID 1347419;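 active = Z-score of -3 or lower, scaled per plate to the spread of control and sample wells; inactive = z-score above -3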;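 also: negative z-score means lost luminescence so less FERM oligomerization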
PostGolgi yeast = growth inhibition of a yeast mutant, post-Golgi transport screen | post-Golgi transport phenotypic cell assay | inhibition, % at 10 µM | 98,000 compounds, 0.9% hits;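 also: yeast cells grown in 1536-well plates; yeast grown about 18 h at 30C before absorbance read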
PostGolgi ctrl = yeast control strain growth, post-Golgi counter-screen | efflux-deficient yeast background strain, growth absorbance A615, 16 h | inhibition, % at 10 µM | 98,000 compounds, 5% hits | AID 738
Calb biofilm kill = kills Candida albicans biofilms; C. albicans biofilm + clotrimazole, Alamar Blue; 85,000 compounds, 0.14% hits; inhibition, % at 6 µM;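 active = inhibition above 20%; inactive = inhibition below 20%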;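 also: preformed 24 hr biofilms exposed to compound for 48 hr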
FAK inh = blocks human focal adhesion kinase activity; inhibition, %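 (tested at 7 µM)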; 97,000 compounds, 0.84% hits; biochemical FAK kinase activity assay; AID 727; in the data active = inhibition above about 19%
Target sequence (Q05397 whole entry, looked up): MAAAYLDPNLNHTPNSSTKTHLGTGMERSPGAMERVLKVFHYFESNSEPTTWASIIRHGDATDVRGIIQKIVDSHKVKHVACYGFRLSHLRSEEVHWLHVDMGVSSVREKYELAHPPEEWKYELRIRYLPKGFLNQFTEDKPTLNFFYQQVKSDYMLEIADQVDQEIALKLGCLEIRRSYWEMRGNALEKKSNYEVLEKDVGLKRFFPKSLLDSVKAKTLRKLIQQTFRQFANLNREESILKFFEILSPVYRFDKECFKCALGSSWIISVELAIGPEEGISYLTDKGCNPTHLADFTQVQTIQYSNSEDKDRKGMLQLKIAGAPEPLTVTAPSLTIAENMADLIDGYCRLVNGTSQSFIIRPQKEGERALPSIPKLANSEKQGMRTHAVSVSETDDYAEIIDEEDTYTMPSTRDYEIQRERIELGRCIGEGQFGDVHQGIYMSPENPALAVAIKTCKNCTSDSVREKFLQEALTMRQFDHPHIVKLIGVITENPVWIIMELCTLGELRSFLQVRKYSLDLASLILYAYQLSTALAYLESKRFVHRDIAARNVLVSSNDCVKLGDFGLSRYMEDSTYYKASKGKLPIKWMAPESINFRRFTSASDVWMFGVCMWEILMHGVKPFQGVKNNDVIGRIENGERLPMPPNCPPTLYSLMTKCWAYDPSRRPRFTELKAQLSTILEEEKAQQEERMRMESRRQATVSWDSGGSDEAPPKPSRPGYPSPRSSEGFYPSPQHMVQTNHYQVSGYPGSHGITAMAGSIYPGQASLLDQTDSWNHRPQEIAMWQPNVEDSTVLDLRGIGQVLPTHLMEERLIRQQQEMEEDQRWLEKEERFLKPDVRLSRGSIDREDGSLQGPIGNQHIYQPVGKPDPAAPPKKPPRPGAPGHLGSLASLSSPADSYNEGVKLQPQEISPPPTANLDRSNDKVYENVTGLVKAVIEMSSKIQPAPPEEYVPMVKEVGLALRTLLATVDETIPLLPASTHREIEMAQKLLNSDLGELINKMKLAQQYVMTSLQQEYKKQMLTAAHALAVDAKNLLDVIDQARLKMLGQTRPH
tolC growth inh = growth inhibitors of E. coli BW25113 tolC mutant. 65,000 compounds, 2.2% hits. OD615. AID 573. growth inhibition, % at 10 µM (by protocol);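 active = growth inhibition at or above a cutoff equal to the mean over every tested compound plus 3 SD, cut at about 60% in these data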;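 also: growth measured after 20 h incubation at 37 °C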
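Doses: one dose of 10 µM final / Material: E. coli BW25113 ΔtolC::kan, tolC deletion mutant strain / Buffer or medium: LB with kanamycin 50 µg/mL / Evaluation: percent growth inhibition / Detection: optical density read at 615 nm / Incubation: 37 °C, 20 h exposure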
Hits are given with their value. Rule as the data show it, unless noted: active = inhibition above about 30%; inactive = the rest.

`CC1=CC(=C2C(=O)NC(=S)NC2=O)C=C(C(F)(F)F)N1C` gave PTK2B oligo ant inactive, PostGolgi yeast 40, PostGolgi ctrl inactive, Calb biofilm kill inactive and FAK inh inactive.
`CN(C)c1ccc(CN2CC=C(c3ccc(F)cc3)CC2)cc1` gave PTK2B oligo ant inactive, PostGolgi yeast inactive, PostGolgi ctrl inactive, Calb biofilm kill inactive, FAK inh inactive and tolC growth inh inactive.
COc1cc(C(c2c(C)[nH]n(-c3ccccc3)c2=O)c2c(C)[nH]n(-c3ccccc3)c2=O)cc(OC)c1OC was read as PTK2B oligo ant inactive, PostGolgi yeast inactive, PostGolgi ctrl inactive and FAK inh inactive.
Screening CCCNC(=O)c1c(N)n(CC2CCCO2)c2nc3ccccc3nc12 (configuration not stated) returned PTK2B oligo ant inactive, PostGolgi yeast inactive, PostGolgi ctrl 33, Calb biofilm kill inactive, FAK inh inactive and tolC growth inh inactive.
For CCCCC1(CCCC)C(=O)NC(=Nc2cccc(C)c2)NC1=O the results were PTK2B oligo ant inactive, PostGolgi yeast 47, PostGolgi ctrl inactive, Calb biofilm kill inactive and FAK inh inactive.
O=c1[nH]c(=S)n(CCC2=CCCCC2)c(O)c1C=NC1CCN(Cc2ccccc2)CC1 was read as PTK2B oligo ant inactive, PostGolgi yeast 37.4, PostGolgi ctrl 94.0 and FAK inh inactive.
Cc1ccc(NC(=O)CN2C(=O)CN=C(c3ccccc3)c3cc(Cl)ccc32)cc1 was read as PostGolgi yeast inactive, PostGolgi ctrl 45.9, Calb biofilm kill inactive and FAK inh inactive.
`O=C(c1cc(S(=O)(=O)N2CCCCC2)ccc1F)N1CCC2(CC1)OCCO2` gave PTK2B oligo ant inactive, PostGolgi yeast inactive, PostGolgi ctrl inactive, Calb biofilm kill inactive and FAK inh inactive.
Screening COc1ccccc1N1CCN(Cc2ccccc2F)CC1 returned PTK2B oligo ant inactive, PostGolgi yeast 36, PostGolgi ctrl inactive, Calb biofilm kill inactive and tolC growth inh inactive.
`OC(COCc1ccc(Cl)cc1)CN1CC=C(c2ccccc2)CC1` (configuration not stated) gave PTK2B oligo ant inactive, PostGolgi yeast 63.3, PostGolgi ctrl inactive, Calb biofilm kill inactive and tolC growth inh inactive.
N/C(=N\N=C\c1ccc(O)cc1O)N[N+](=O)[O-] was read as PTK2B oligo ant inactive, PostGolgi yeast inactive, PostGolgi ctrl inactive, Calb biofilm kill inactive and FAK inh inactive.
For CC(C)CC1C(C#N)=C(N)Oc2c1c(=O)oc1ccccc21 (configuration not stated) the results were PostGolgi yeast inactive, PostGolgi ctrl 40.8, Calb biofilm kill inactive, FAK inh inactive and tolC growth inh inactive.
`COc1ccccc1/C=N/N=C(/N)N[N+](=O)[O-]` gave PTK2B oligo ant inactive, PostGolgi yeast inactive, PostGolgi ctrl inactive, Calb biofilm kill 44 and FAK inh inactive.
`Cc1ccc(N2CCN(CCc3ccccc3)CC2)cc1` gave PTK2B oligo ant inactive, PostGolgi yeast inactive, PostGolgi ctrl 43 and FAK inh inactive.
`Cc1c2cnn(CC(=O)N3CCC4(CC3)OCCO4)c(=O)c2c(C)n1Cc1ccccc1F` gave PTK2B oligo ant inactive, PostGolgi yeast inactive, PostGolgi ctrl inactive and tolC growth inh inactive.
O=C(C1CC(=O)N(C2CCCCC2)C1)N1CCC2(CC1)OCCO2 (configuration not stated) was read as PTK2B oligo ant inactive, PostGolgi yeast inactive, PostGolgi ctrl inactive, Calb biofilm kill inactive, FAK inh inactive and tolC growth inh inactive.
`COc1ccc(N=C(C)c2c(O)n(C3CCCCC3)c(=O)[nH]c2=O)c(OC)c1` gave PTK2B oligo ant -3.35, PostGolgi yeast inactive, PostGolgi ctrl inactive, Calb biofilm kill inactive, FAK inh inactive and tolC growth inh inactive.
COc1cc2[nH]c(=O)n(-c3ccccc3)c(=O)c2cc1OC was read as PTK2B oligo ant inactive, PostGolgi yeast 31, PostGolgi ctrl inactive, Calb biofilm kill inactive, FAK inh inactive and tolC growth inh inactive.
For CN1CCN(c2ccc([N+](=O)[O-])c3cccnc23)CC1 the results were PTK2B oligo ant inactive, PostGolgi yeast inactive, PostGolgi ctrl inactive and FAK inh inactive.

Screening results from PubChem.
